Series [1] concerns HepG2. Put plainly: Cytotoxicity against human HepG2 cells after 48 hrs by MTT assay. The format is functional, cell-based. The settings on record: HepG2, 48 h. The method in brief:
(§1)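 Cells seeded in 24-well plates at 1 × 10⁵ cells/well, allowed 12 h, then exposed to test chemical or vehicle for 48 h, in triplicate. Medium replaced with MTT in PBS (pH 7.4) for 4 h at 37 °C; formazan dissolved in DMSO and read at 540 nm. Viability = (test − background)/(control − background) × 100.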
(Tetrazolium dyes change colour on reduction, which living cells bring about.)

Series [2] deals with SK-HEP1. The series is described as follows: Cytotoxicity against human SKHEP1 cells after 48 hrs by MTT assay. It is filed as functional, cell-based. The settings on record: SK-HEP1, 48 h. In a few lines:
as §1

The subject of series [3] is Hepatocyte. The series is described as follows: Cytotoxicity against rat hepatocyte cells after 48 hrs by MTT assay. The format is cell-based. In a few lines:
as §1

Series [4] in a line: Cytotoxicity against rat hepatocyte cells assessed as survival at 200 uM after 48 hrs by MTT assay. The format is cell-based. As to conditions: rat hepatocytes, read-out: Activity. In a few lines: as §1
The test system of series [5] is HepG2. Put plainly: Cytotoxicity against human HepG2 cells at 50 uM after 48 hrs by MTT assay. It is filed as functional, cell-based. The method in brief: as §1
Series [6] deals with SK-HEP1. Put plainly: Cytotoxicity against human SKHEP1 cells at 50 uM after 48 hrs by MTT assay. It is filed as functional, cell-based. The method in brief:
as §1

The test system of series [7] is Hepatocyte. The series is described as follows: Cytotoxicity against rat hepatocyte cells at 50 uM after 48 hrs by MTT assay. The format is cell-based. As to conditions: hepatocytes. The method in brief: as §1

Data on twelve compounds can be found in ChEMBL document CHEMBL1240502, “Therapeutic effects of cantharidin analogues without bridging ether oxygen on human hepatocellular carcinoma cells” (Eur J Med Chem, 2010).

For orientation: IC50 means the concentration needed to halve the response being measured.

Structures are written as SMILES. The source made the active and inactive calls. The calls are words filed in the database; no cut-off is given here. Where only a bound is given, the exact number is not on record here.

Turning to `Cc1cnc(N2C(=O)C3C(C2=O)[C@H]2C=C[C@@H]3CC2)s1` (stereo partly drawn), the concentration for half-maximal inhibition (IC50) in series [1], in series [2] and in series [3] was over 200 µM in each case.
For the compound `Cc1cnc(/N=C2\OC(=O)C3C2[C@@H]2C=C[C@H]3CC2)s1` (stereo partly drawn), the IC50 in series [1] was 92 µM; in series [2], over 200 µM; in series [3], over 200 µM. Moreover, the viability at 48 h, 200 µM in series [4] amounted to 80%. Further, the outcome in series [5] and in series [6] was Active. The Activity result in series [7] is on record as “Non-toxic”.
`O=C1C2C(C(=O)N1c1nc3ccccc3s1)[C@H]1C=C[C@@H]2CC1` (stereo partly drawn): the IC50 in series [1], in series [2] and in series [3] was over 200 µM throughout.
As to `Cc1ccc2c(c1)C(=O)N(c1nc3ccccc3s1)C2=O`, the IC50 in series [1], in series [2] and in series [3] was over 200 µM each time.
Turning to `O=C1OC(=O)C2C3CCC(O3)C12` (stereo not drawn) [DEMETHYL-CANTHARIDIN], the IC50 in series [1] came to 74 µM; in series [2] it was 126 µM; in series [3], 75 µM.
On the same counts, the results for `Cc1cnc(N2C(=O)c3ccccc3C2=O)s1` are over 200 µM, over 200 µM and over 200 µM.
The corresponding values for `O=C1C2C(C(=O)N1c1nccs1)[C@H]1C=C[C@@H]2CC1` (stereo partly drawn) are over 200 µM, over 200 µM and over 200 µM.
On the same counts, the results for `O=C1c2ccccc2C(=O)N1c1nccs1` are over 200 µM, over 200 µM and over 200 µM.
On to `O=C1OC(=O)c2cc(Oc3ccc4c(c3)C(=O)OC4=O)ccc21`, for which the IC50 in series [1] is 121 µM; in series [2] it was 199 µM; in series [3], over 200 µM. Also, the viability at 48 h, 200 µM in series [4] was determined as 80%. The outcome in series [5] and in series [6] was Active. The Activity result in series [7] is on record as “Non-toxic”.
On to `C[C@@]12C(=O)OC(=O)[C@]1(C)[C@H]1CC[C@@H]2O1` [CANTHARIDIN], for which the IC50 was determined as 11 µM in series [1], 34 µM in series [2] and 21 µM in series [3].
Turning to `Cc1ccc2c(c1)C(=O)N(c1nccs1)C2=O`, the IC50 in series [1], in series [2] and in series [3] was over 200 µM each time.
Turning to `O=C1OC(=O)[C@H]2[C@@H]1[C@H]1C=C[C@@H]2C1`, the values for the IC50 in series [1], in series [2] and in series [3] were 62 µM, 151 µM and over 200 µM, respectively. Also, the viability at 48 h, 200 µM in series [4] amounted to 80%. For the same compound, the result in series [5] and in series [6] was Active. Besides, the Activity result in series [7] was “Non-toxic”.
